The list is not random: actives were taken first. Their share in the collection is about 2.6%.
SENP8 block-1 – SENP8 (human) protease inhibition | recombinant SENP8, Nedd8 substrate fluorescence | AID 602440 | 0.64% of 360,000 active | inhibition, % at 20 µM; in the data active means inhibition mostly above about 40%, no sharp cut-off; inactive means mostly below about 27%
Platelet DG rel – modulates dense granule release in human platelets | human platelet-rich plasma, SFLLRN dense granule ATP release, luminescence | inhibition, %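 (compounds screened at 7.5 µM in platelet-rich plasma)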 | 0.22% of 300,000 active;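 active means mean replicate score, as percent of positive control, at or above 50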
SENP6 block – inhibitors of human SENP6 protease. Q9GZR1. Recombinant SENP6 catalytic domain, aminoluciferin luminescence. inhibition, % at 10 µM. 1.8% of 330,000 active. AID 2599;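 active means inhibition above about 50% at the single tested dose, limit read from the data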
Target sequence (Q9GZR1 628-1112 limits assumed): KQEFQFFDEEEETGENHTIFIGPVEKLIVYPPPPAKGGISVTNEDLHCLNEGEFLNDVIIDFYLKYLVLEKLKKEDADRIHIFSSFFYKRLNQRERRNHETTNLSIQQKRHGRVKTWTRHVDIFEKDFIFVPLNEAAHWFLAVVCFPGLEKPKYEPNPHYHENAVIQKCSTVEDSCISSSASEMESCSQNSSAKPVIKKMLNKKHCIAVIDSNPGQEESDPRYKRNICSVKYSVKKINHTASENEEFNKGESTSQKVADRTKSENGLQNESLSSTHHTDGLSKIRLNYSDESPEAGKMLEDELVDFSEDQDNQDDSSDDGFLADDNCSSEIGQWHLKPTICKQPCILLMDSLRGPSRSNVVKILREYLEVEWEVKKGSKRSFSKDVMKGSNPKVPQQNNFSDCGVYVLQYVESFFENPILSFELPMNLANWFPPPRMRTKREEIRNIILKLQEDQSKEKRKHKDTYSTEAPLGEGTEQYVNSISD
SENP7 inh – SENP7 protease inhibition | 1.5% of 330,000 active | recombinant SENP7, Z-RLRGG-aminoluciferin luminescence, 40 min | Q9BQF6 | inhibition, % at 5 µM | AID 434973;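 active means inhibition above about 50% at the single test dose, limit read from the data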
SENP1 inh – blocks the human SENP1 SUMO protease catalytic domain; AID 624204; recombinant SENP1 catalytic domain, CyPet-SUMO1-YPet FRET cleavage; inhibition, % at 10 µM; Q9P0U3; 0.21% of 360,000 active;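 active means inhibition at least 30% at 10 µM, raw YFP signal under a set limit, fluorescence ratio 0.5 to 1.5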
Target sequence (Q9P0U3 419-644 limits assumed): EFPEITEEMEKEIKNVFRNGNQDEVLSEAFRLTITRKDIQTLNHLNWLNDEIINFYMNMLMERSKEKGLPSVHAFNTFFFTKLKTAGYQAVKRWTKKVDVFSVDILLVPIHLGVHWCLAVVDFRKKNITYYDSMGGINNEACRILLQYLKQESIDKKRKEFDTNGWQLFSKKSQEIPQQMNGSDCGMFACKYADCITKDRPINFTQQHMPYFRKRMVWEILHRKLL
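Assay system – human recombinant His6-tagged SENP1 catalytic domain enzyme · Input – SENP1 enzyme, 20 pM final · Buffer or medium – Tris pH 8 buffer plus EDTA, NaCl, BME, BSA, NP40, catalase · Schedule – 50 min reaction at room temperature · Technique – FRET read of cyan and yellow fluorescence · Control set – no-enzyme wells low, DMSO-plus-enzyme wells high control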
SENP8 block-2 – SENP8 protease inhibition | Q96LD8 | purified SENP8, Z-RLRGG-aminoluciferin cleavage, luminescence | inhibition, % at 10 µM | 1.2% of 330,000 active; in the data active means inhibition above about 50%
SENP8 conf – confirmation of human SENP8 protease inhibitors; shares compounds with SENP8 block-1; purified SENP8, Nedd8-AMC/pro-Nedd8 cleavage fluorescence, 30 min; inhibition, % at 25 µM; 15% of 1,400 active; AID 624319; in the data active means inhibition mostly above about 39%, no sharp cut-off; inactive means mostly below about 34%
SENP1 conf – SENP1 (human) inhibition, single concentration confirmation; inhibition, % at 10 µM; shares compounds with SENP1 inh; recombinant SENP1, CyPet-SUMO1-YPet FRET cleavage; 34% of 520 active; AID 651678; in the data active means inhibition mostly above about 35%, no sharp cut-off; inactive means mostly below about 32%
SENP1 kin conf – SENP1 (human) inhibition, kinetic confirmation | inhibition, % at 10 µM | recombinant SENP1, CyPet-SUMO1-YPet FRET kinetic cleavage | 26% of 520 active | shares compounds with SENP1 inh | AID 651690; in the data active means inhibition mostly above about 32%, no sharp cut-off; inactive means mostly below about 29%
Of the large screens only hits and unclear results are named; the others gave an inactive call (follow-up assays come after a bar, where shown).

Cc1ccccc1NC1=NC(=S)N(CC(N)=O)C12CCOC(C)(C)C2 (stereo not given)	none
COC(=O)c1cnc(Nc2cccc(C(F)(F)F)c2)c([N+](=O)[O-])c1	SENP8 block-1 33 | SENP8 conf inactive
NNC(=O)c1ccc2nc(-c3ccc(Br)cc3)cn2c1	none
CCOC(=O)c1c(-c2ccccc2)c[nH]c1C	none (no result: Platelet DG rel, SENP6 block, SENP7 inh, SENP8 block-2)
O=C(N/N=C/c1ccc([N+](=O)[O-])o1)c1cc2ccccc2o1	none
COc1ccc(-n2c(O)c(C=NCc3ccccn3)c3ccccc3c2=O)c(OC)c1	SENP8 block-1 41 | SENP8 conf inactive
O=C1CCC[C@@H]2C[C@@]3(C[C@@H]4CCN1[C@H]24)Nc1cc([N+](=O)[O-])ccc1NC3=NC1CCCCC1	SENP1 inh 70 (no result: Platelet DG rel, SENP6 block, SENP7 inh, SENP8 block-2) | SENP1 conf inactive | SENP1 kin conf inactive
N/C(=N\O)c1cn(Cc2ccccc2Cl)c2ccccc12	none
CCN1CCN(c2ccc([N+](=O)[O-])c(Sc3nc4ccccc4[nH]3)c2)CC1	SENP8 block-1 41 | SENP8 conf inactive
Cc1nc(-c2ccc(O)c(O)c2)cs1	none
O=C(/C=C/Nc1ccc(F)cc1)c1ccc(Oc2ncccn2)cc1	none
Brc1ccc(-c2noc(C3CCCCC3)n2)cc1	none
CCOC(=O)C1CCN(C(=O)c2[nH]c(C(F)(F)F)nc2-c2ccccc2)CC1	none (no result: Platelet DG rel, SENP6 block, SENP7 inh, SENP8 block-2)
CCN(CC)S(=O)(=O)c1ccc(/C=C/C(=O)Nc2ccc(N3CCOCC3)cc2)cc1	SENP8 block-1 42 | SENP8 conf inactive
O=[N+]([O-])c1ccc(-c2cn3c(n2)SCC3)cc1	SENP1 inh 31 | SENP1 conf inactive | SENP1 kin conf inactive
Cc1sc(Nc2ccc([N+](=O)[O-])cc2)nc1-c1c(C)n(C)n(-c2ccccc2)c1=O	SENP1 inh 38 | SENP1 conf inactive | SENP1 kin conf inactive
COc1cc(-c2cc(=O)c3c(O)cc(O)cc3o2)ccc1O	SENP8 block-1 56 | SENP8 conf inactive
CC(C)N(C(=O)CSc1nn2c(=O)c(C(C)(C)C)nnc2s1)c1ccccc1	SENP8 block-1 40 | SENP8 conf inactive
OCc1ccccc1O[C@@H]1O[C@H](CO)[C@@H](O)[C@H](O)[C@H]1O	SENP8 block-1 49 | SENP8 conf inactive
O=c1[nH]c2cccc(Cl)c2c2ccccc12	none (no result: Platelet DG rel, SENP6 block, SENP7 inh, SENP8 block-2)
COc1ccc(NC(=O)CNc2ccc(OC)c(S(=O)(=O)N3CCOCC3)c2)cc1	none (no result: Platelet DG rel, SENP6 block, SENP7 inh, SENP8 block-2)
C[C@H]1CN([C@@H](C)CO)C(=O)c2c(c3ccccc3n2C)-c2ccccc2CO[C@H]1CN(C)C(=O)[C@@H]1CCCN1C	none (no result: Platelet DG rel, SENP6 block, SENP7 inh, SENP8 block-2)
O=[N+]([O-])c1ccccc1NC1CCN(Cc2ccccc2)CC1	SENP8 block-1 44 | SENP8 conf inactive
O=C1c2cc(Cl)ccc2-c2c(O)cc(Cl)cc21	SENP1 inh 49 (no result: Platelet DG rel, SENP6 block, SENP7 inh, SENP8 block-2) | SENP1 conf inactive | SENP1 kin conf inactive
O=C(OCC(=O)N1CCOCC1)c1cccc(F)c1	none
C=C(C(=O)O)C1CCC2(C)CCCC(C)(O)C2C1 (stereo not given)	SENP8 block-1 48 | SENP8 conf inactive
COc1ccc(C(=O)O/N=C2\CCCc3nonc32)cc1	none
CN(C)c1cccc2c(S(=O)(=O)N3CCOCC3)cccc12	SENP1 inh 41 | SENP1 conf inactive | SENP1 kin conf inactive
Cc1cccc(/C=N/NC(=O)c2cccc([N+](=O)[O-])c2)n1	none
Cn1nc(C(C)(C)C)cc1N1C(=O)CCC1(C)C(=O)Nc1ccc2ccccc2c1 (stereo not given)	none (no result: Platelet DG rel, SENP6 block, SENP7 inh, SENP8 block-2)
CC1=NN(c2ccccc2)C(=O)/C1=C\c1sccc1C	none
O=C1C=C(Nc2ccc(Cl)cc2)C(=O)N1c1ccc(Cl)cc1	SENP1 inh 34 | SENP1 conf 38 | SENP1 kin conf 37
O=c1[nH]c(/C(Cl)=C/c2cc(Cl)ccc2O)nc2cc(Cl)ccc12	SENP1 inh 59 | SENP1 conf 89 | SENP1 kin conf 73
CC1=C(C(N)=O)C(c2ccccc2)n2nc(-c3ccncc3)nc2N1 (stereo not given)	none
O=C(N/N=C\c1ccc([N+](=O)[O-])o1)c1cncc(Br)c1	SENP8 block-1 66 | SENP8 conf inactive
COc1ccc(-c2nc3cc(C)c(Br)c(C)n3c2Cc2ccc(C)cc2)cc1OC	none (no result: Platelet DG rel, SENP6 block, SENP7 inh, SENP8 block-2)
Cc1cc(C)c(S(=O)(=O)Nc2ccc[nH]c2=O)c(C)c1	none
Cc1ccc(-c2nn(Cc3ccccc3)cc2/C=C/C(=O)O)cc1	none
Nc1cc2c(cc1[N+](=O)[O-])-c1ccccc1C2=NO	SENP1 inh 32 (no result: Platelet DG rel, SENP6 block, SENP7 inh, SENP8 block-2) | SENP1 conf inactive | SENP1 kin conf inactive
Cc1ccc(Cn2nc(-c3ccccc3)nc2-c2ccccc2)cc1	SENP8 block-1 44, SENP6 block 74, SENP7 inh 68, SENP8 block-2 59 | SENP8 conf inactive
CSc1ccccc1OCc1cc(C(=O)N(C)Cc2cc(C)[nH]n2)no1	none
O=C(Cc1ccc(Cl)cc1)Nc1ccc(Br)cn1	none
COC(=O)c1ccccc1NC(=S)NC(=O)c1ccc2c(c1)OCO2	none
O=C1C2=C(SCCS2)C(=O)N1c1ccccc1	SENP1 inh 36 | SENP1 conf inactive | SENP1 kin conf inactive
CC(Nc1cc(N2CCOCC2)ccc1[N+](=O)[O-])c1ccccc1 (stereo not given)	none
COc1ccc(C=Nc2cccc3c(=O)[nH][nH]c(=O)c23)c2ccccc12	none
O=C(OCCN1CCOCC1)c1ccc(Cl)cc1Cl	none
Cc1cc(Br)ccc1-n1[nH]c(C)c(C=Nc2cccc3nsnc23)c1=O	SENP8 block-1 54, SENP1 inh 40 | SENP8 conf inactive | SENP1 conf inactive | SENP1 kin conf inactive
O=C(N/N=C/c1ccc(-c2ccccc2[N+](=O)[O-])o1)c1cncc(Br)c1	none
Cc1onc(-c2ccccc2Cl)c1-c1nc(-c2ccccn2)no1	SENP8 block-1 41 | SENP8 conf inactive
COc1ccc(-c2cnnc(N/N=C/c3ccc(-c4ccc([N+](=O)[O-])cc4)o3)n2)cc1	SENP1 inh 36 (no result: Platelet DG rel, SENP6 block, SENP7 inh, SENP8 block-2) | SENP1 conf inactive | SENP1 kin conf inactive
N#Cc1c(C(F)(F)F)cc(-c2ccccc2)nc1SCCN1CCOCC1	SENP1 inh 33 | SENP1 conf inactive | SENP1 kin conf inactive
Cc1ccc(CNC(=O)CC(C)S(=O)(=O)c2ccc3c(c2)NC(=O)CS3)o1 (stereo not given)	SENP1 inh 36 | SENP1 conf inactive | SENP1 kin conf 24
COc1ccc(N2CCN(C(=S)Nc3ccc(C)cc3C)CC2)cc1	none

Source: PubChem
